GRIN3A LBD mod: binders of NR3A ligand-binding domain, primary screen, biophysical, differential scanning fluorimetry, uHTS; Glutamate receptor ionotropic, NMDA 3A (GRIN3A) ligand-binding domain; AID 1259313, 2017; NR3A LBD differential scanning fluorimetry, Tm shift; 0% = protein alone, 100% = glycine-bound protein; actives 2.5% (n = 340,000); Tm shift relative to glycine control, % at 25 µM;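 active = melting temperature shift of at least 10% of the positive control shift, at one fixed dose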
ZTA counter: blocks Epstein-Barr virus ZTA, an EBNA-1 counter-screen; P03206; ZTA-DNA binding, fluorescence polarization; actives 0.15% (n = 320,000); inhibition, % at 11 µM; AID 2234; in the data active = inhibition above about 33%
Target sequence (P03206 whole entry, looked up): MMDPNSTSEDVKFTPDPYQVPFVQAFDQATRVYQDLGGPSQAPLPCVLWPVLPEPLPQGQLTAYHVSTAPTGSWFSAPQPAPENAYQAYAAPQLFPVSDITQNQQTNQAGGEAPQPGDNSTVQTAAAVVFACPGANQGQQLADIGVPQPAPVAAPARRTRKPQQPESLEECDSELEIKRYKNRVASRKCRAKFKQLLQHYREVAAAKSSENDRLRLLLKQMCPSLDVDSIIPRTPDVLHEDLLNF
DNA FID counter: compounds displacing fluorescent DNA intercalator, primary screen, artefact control for HCV NS3 helicase inhibitor project, biochemical, FID fluorescence; DNA fluorescent intercalator displacement; inhibition, % at 7.9 µM; actives 0.17% (n = 290,000); AID 1845, 2009; in the data active = inhibition above about 37%;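 also: 0% = vehicle and 100% = reference compound; higher means more ethidium bromide displaced from hairpin DNA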
NS3 helicase inh: inhibitors of HCV NS3 helicase, primary screen, biochemical, Cy5 molecular beacon fluorescence; inhibition, % at 10.9 µM; AID 1800, 2009; Hepatitis C virus NS3 helicase; NS3 helicase DNA unwinding; actives 0.56% (n = 290,000);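 active = inhibition above the mean of all tested compounds plus 3 SD, set per campaign, cut at about 35% in these data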;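 also: 0% = DMSO wells and 100% = thioflavine S control wells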
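test system = hepatitis C virus NS3 helicase domain fragment enzyme | reagent = annealed dual-labelled DNA beacon duplex, ATP-started | times = 1 h at 25 °C | detection = Cy5 fluorescence, 0 and 60 min reads | read-out basis = percent inhibition from t60/t0 fluorescence ratio | control set = DMSO and thioflavine S | replication = one well per compound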
EBNA-1 inhibitor: EBNA-1 DNA-binding inhibitors, primary screen, biochemical, fluorescence polarization | inhibition, % at 14.8 µM | actives 0.34% (n = 300,000) | AID 1950, 2009; in the data active = inhibition above about 28%
FGF22 binding: binders of human FGF22 protein, primary screen, FGF22 synaptogenesis inhibitor project, biophysical, thermal shift, single point. AID 651658, 2012. activity (Tm shift, normalised), % at 9.99 µM. recombinant FGF22 thermal shift, SYPRO orange fluorescence; percent of sucrose octasulfate shift, DMSO zero. actives 1.5% (n = 340,000);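 active = mean Tm shift, scaled 0 neutral to 100 positive control, at about 1.3% or above, every replicate too, limit read from the data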
Target sequence (Q9HCT0 whole entry, looked up): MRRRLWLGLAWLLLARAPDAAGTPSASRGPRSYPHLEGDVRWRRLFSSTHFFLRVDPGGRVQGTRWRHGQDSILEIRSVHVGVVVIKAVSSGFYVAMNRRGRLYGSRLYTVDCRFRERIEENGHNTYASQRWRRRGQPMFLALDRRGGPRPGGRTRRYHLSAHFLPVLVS
* = called active by the depositor; nt = no result given. Sampled rows, rich in hits. Any-hit rate of the full collection: about 3.6%.

SMILES | GRIN3A LBD mod | ZTA counter | DNA FID counter | NS3 helicase inh | EBNA-1 inhibitor | FGF22 binding
COc1ccc(S(=O)(=O)Nc2ccc3c(c2)CC(=O)N([C@H](C)CO)C[C@H](C)[C@H](CN(C)C(=O)Nc2c(C)noc2C)O3)cc1 | nt | nt | nt | nt | nt | 0.0
C=C(C)C1CC=C(C)/C(=N/NC(=O)c2cccs2)C1 (stereo unspecified) | 0.4 | 15.4 | -6.5 | 5.6 | -6.5 | nt
CC(C)CCOCC(O)CCC(=O)NNC(=S)Nc1ccccc1 (stereo unspecified) | 0.2 | -1.1 | -7.8 | 4.2 | -2.6 | 0.1
Cc1cc(Cl)ccc1N=c1ssnc1Cl | 24.2* | -15.4 | -5.4 | 4.2 | 0.0 | nt
Cc1ccc(S(=O)(=O)N(C)C[C@H]2Oc3ccc(NS(C)(=O)=O)cc3C(=O)N([C@H](C)CO)C[C@H]2C)cc1 | nt | nt | nt | nt | nt | -0.2
COC(=O)C1=C(C)N(C)C(=S)NC1c1ccc(Cl)cc1 (stereo unspecified) | -1.0 | -4.7 | -12.1 | -14.2 | 1.4 | 44.2*
CCOc1ccc(/C=N/NC(=O)CC(=O)Nc2ccc(Cl)c(Cl)c2)cc1 | 19.5* | 9.3 | 0.8 | -14.9 | 16.2 | -0.1
Cc1ccc(NC(=O)c2cc(S(=O)(=O)NCCc3ccccc3)ccc2F)cc1Cl | 23.9* | -13.0 | -9.2 | -16.0 | -6.1 | nt
Cc1cc(C(=O)N/N=C/c2ccc(-c3ccccc3Cl)o2)n[nH]1 | 2.1 | 14.6 | -11.3 | 2.4 | 6.4 | 0.4
CC(=O)n1cc(/C=N/NC(=O)c2ccccc2O)c2ccccc21 | 32.3* | -10.4 | -2.3 | 5.3 | -1.1 | 0.0
Cc1ccccc1C(=O)NCC(=O)O | -0.9 | -4.1 | -6.2 | -17.4 | 2.1 | 43.0*
CCOc1ccc(C(=O)CSc2nnc3ccccn23)cc1 | -0.1 | 4.1 | -5.9 | 3.4 | 4.5 | nt
Cc1ccc(Cn2cc(/C=N/NC(=O)Cc3nnc(NC(=O)c4ccc(C)cc4)s3)c3ccccc32)cc1 | 12.6* | 6.3 | -2.8 | 20.9 | 16.9 | 43.1*
C[C@H]1CN([C@@H](C)CO)C(=O)c2cc(NC(=O)Nc3ccc(F)cc3)ccc2O[C@@H]1CN(C)S(=O)(=O)c1ccccc1 | nt | nt | nt | nt | nt | -0.1
CC(=NNC(=O)c1ccncc1)c1ccccc1O | -1.0 | nt | nt | nt | nt | -0.2
O=C(Nc1nc(-c2cccs2)cs1)c1ccc(Cl)s1 | 28.3* | -13.5 | 7.5 | -4.0 | -6.9 | 0.3
CCOC(=O)c1sc(-c2ccccc2)cc1NC(=O)Nc1ccccc1 | 15.5* | 7.4 | 1.2 | 0.3 | 6.8 | -0.1
Cc1cc(/C=C(\C#N)C(=O)NCCc2c[nH]c3ccccc23)c(C)n1C | -3.1 | -4.3 | -5.2 | -4.0 | -4.8 | 0.3
COc1ccc(-c2csc(NC(=O)c3ccc(OCC(=O)N4CCOCC4)c(OC)c3)n2)cc1OC | -3.4 | 1.8 | -38.8 | 3.8 | 1.8 | 44.0*
CCCCn1c(O)c(/C=C2\C=NN=C2c2ccccc2)sc1=S | 25.6* | 1.5 | 11.1 | 11.4 | 4.4 | nt
CCCNC(=O)Nc1ccc2c(c1)C(=O)N(C)[C@@H]1CC[C@@H](CC(=O)O)O[C@@H]1CO2 | nt | nt | nt | nt | nt | -0.2
CNC[C@H]1OCCCC[C@@H](C)Oc2ccc(NS(=O)(=O)c3ccccc3)cc2C(=O)N([C@@H](C)CO)C[C@@H]1C | nt | nt | nt | nt | nt | 0.0
CC(=O)C1CCC2C3CCC4CC(OC(=O)CCC(=O)O)CCC4(C)C3C(=O)CC12C (stereo unspecified) | -10.1 | nt | nt | nt | nt | 43.8*
O=S(=O)(c1ccc2nc(Nc3ccccc3)ccc2c1)N1CCCCC1 | 29.8* | -2.6 | -3.1 | -35.8 | -16.2 | 0.2
FC(F)(F)c1cccc(NC(=S)NCC2COc3ccccc3O2)c1 (stereo unspecified) | 22.9* | 4.4 | -6.7 | -0.8 | -2.1 | nt
O=C(N/N=C/C=C/c1cccc([N+](=O)[O-])c1)C(O)c1ccccc1 (stereo unspecified) | -2.2 | 1.9 | -2.9 | 1.9 | -4.4 | 0.1
COc1ccc2c3c(n(C)c2c1)[C@@H](CO)N(C)CC31CCN(C(=O)c2cccnc2)CC1 | nt | nt | nt | nt | nt | 0.0
C=C(C)C(=O)N1CC2(CC(c3cccc(NC(=O)CC)c3)=NO2)C[C@H]1C(N)=O (stereo partly specified) | 0.1 | -15.3 | nt | nt | -7.9 | nt
CCc1ccc(NC(=O)Cc2ccc(NC3=NC4CS(=O)(=O)CC4S3)cc2)cc1 (stereo unspecified) | 10.2* | 5.0 | -11.7 | 5.0 | -4.3 | -0.1

Screening data deposited in PubChem by several laboratories.
